# Experimental data as given in PMC7016294 (Acta Pharmaceutica Sinica. B, 2019).
# “And” between values parts separate entries of the source, which are not always exact repeats. Identical values can stand only once.
# Legend:
# [1] = tested on: peripheral blood lymphocytes; assay: Peripheral blood lymphocytes; assay type: in vivo; conditions: SD rats, single oral dose (3 mg/kg), 1 week later
# In short: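 Male SD rats (6–8 weeks) were randomised and bled (20 μL, tail vein) for a baseline (0 h) lymphocyte count on a haematology analyser. Each received one oral dose of test compound (0.3, 1 or 3 mg/kg, in distilled water) or vehicle. Lymphocytes were counted again at 2, 4, 8, 12, 24, 72, 96, 144 and 168 h; n = 5.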
# [2] = Heart rate measurement after a single oral dose; assay type: in vivo; conditions: SD rats, single oral dose 10 mg/kg
# In short: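 Male SD rats (6–8 weeks) had baseline heart rate taken with a non-invasive rodent blood-pressure/heart-rate meter. They then received a single oral 10 mg/kg dose of test compound in distilled water, or vehicle. Heart rate was re-measured at 2, 4, 8, 12, 24 and 48 h after dosing; n = 5.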
# [3] = tested on: SDS-induced skin irritation; assay: SDS-induced acute skin irritation and inflammation mouse model; assay type: in vivo; conditions: KM mice, MTX 1.5 mg/kg, data not shown
# In short: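 Female KM mice had back hair removed and received 200 μL 15% SDS topically once daily for 7 days. From Day 8 they were dosed orally each day for 10 days with test compound (0.3–2.4 mg/kg, in water) or vehicle. On Day 18, skin thickness was measured. Skin was then fixed in 4% paraformaldehyde, cut into 5 μm H&E sections and scored blind (0–3 each) for epidermal thickening, fibroplasia, inflammatory infiltration and vasodilatation; n = 11.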
# S1P3 (EDG3) = S1P3 (EDG3) (Homo sapiens, UniProt Q99500); assay: β-arrestin assay; assay type: cell-based
# In short: (§1)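 Test compound (DMSO stock), at a range of concentrations, was added for 2 or 4 h at 37 °C. Receptor–β-arrestin recruitment was read as β-galactosidase enzyme-fragment complementation, with chemiluminescence measured after 1 h in detection reagent at room temperature. Activity was computed from the concentration series.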
# S1P4 (EDG6) = target: T1, S1P4 (EDG6) (Homo sapiens, UniProt O95977); assay: β-arrestin assay; assay type: cell-based
# T1 sequence (O95977 1-384): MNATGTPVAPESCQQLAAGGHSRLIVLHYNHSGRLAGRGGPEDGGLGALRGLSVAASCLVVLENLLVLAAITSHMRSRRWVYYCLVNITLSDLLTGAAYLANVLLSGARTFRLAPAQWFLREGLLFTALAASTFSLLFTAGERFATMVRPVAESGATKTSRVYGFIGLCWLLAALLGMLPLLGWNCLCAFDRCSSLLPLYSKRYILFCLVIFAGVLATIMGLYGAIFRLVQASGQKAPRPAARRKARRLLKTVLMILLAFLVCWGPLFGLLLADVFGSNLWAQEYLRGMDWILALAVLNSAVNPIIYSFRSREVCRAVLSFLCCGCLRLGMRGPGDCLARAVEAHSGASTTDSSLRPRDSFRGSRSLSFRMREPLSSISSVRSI
# In short: as §1
# S1P3 (EDG3), sequence (Q99500 whole entry, the tested form may be a part): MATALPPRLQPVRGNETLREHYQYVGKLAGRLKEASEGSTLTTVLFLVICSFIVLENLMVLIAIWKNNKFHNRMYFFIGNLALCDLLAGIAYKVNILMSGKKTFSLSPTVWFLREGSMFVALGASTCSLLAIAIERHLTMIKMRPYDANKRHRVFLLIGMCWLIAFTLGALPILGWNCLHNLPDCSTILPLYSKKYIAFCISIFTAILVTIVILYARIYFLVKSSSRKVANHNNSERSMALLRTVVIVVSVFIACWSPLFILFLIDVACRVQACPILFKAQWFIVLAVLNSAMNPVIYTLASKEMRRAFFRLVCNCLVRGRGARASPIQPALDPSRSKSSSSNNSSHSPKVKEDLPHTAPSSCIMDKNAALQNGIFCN
compound,measurement,setting,value
"CCCCCCCCc1ccc(CCC(N)(CO)CO)cc1 [FTY720, fingolimod]",Lymphocyte reduction 1 week after one administration,[1],26%
same,Duration of heart rate decrease,[2],12 h
same,Heart rate decrease,"[2]; as early as 2 h after treatment, 10 mg/kg",22% and 20%
"CN(Cc1cnc2nc(N)nc(N)c2n1)c1ccc(C(=O)N[C@@H](CCC(=O)O)C(=O)O)cc1 [MTX, Methotrexate]",Body weight during treatment,[3],started to decline from Day 10
"CCCCCCCCCCCCC/C=C/[C@@H](O)[C@@H](N)COP(=O)(O)O [S1P, Sphingosine-1-phosphate]",EC50,S1P3 (EDG3),0.0177 µM
same,EC50,S1P4 (EDG6),0.0491 µM
